Assays:
Assay type in all cases: ADME, organism-based
[1] = AUC (0 to infinity) in healthy white human with SLCO1B1 521TT/CYP2C8*3/*3 combined genotype at 2 mg, po; parameters: dose 2 mg, time infinity, route oral; settings: plasma
Summary of the method: (§1)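 Healthy Caucasians genotyped for CYP2C8*3 and SLCO1B1 521T>C were given a single oral 2 mg dose of repaglinide, and alcohol, caffeine and grapefruit were withheld. Plasma was sampled before dosing and at 15 times from 0.25 to 24 h. Drug was measured by LC-MS/MS against diclofenac internal standard, linear 0.098–79.139 µg/L. Noncompartmental analysis: Cmax taken as observed; AUC by linear/log-linear trapezoidal rule extrapolated to infinity.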

Homo sapiens [2] = assay: Mean change in insulin concentration in healthy white human plasma with CYP2C8*3/*3 genotype at 2 mg, po up to 6 hrs; settings: in vivo
Summary of the method: (§2)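 Healthy Caucasians got a single 2 mg oral dose and were genotyped for CYP2C8*3 and SLCO1B1 521T>C. Plasma insulin was sampled from pre-dose to 6 h and measured by solid-phase enzyme-labelled chemiluminescent immunometric assay (calibration 2–300 mU/l). Mean change is the average of post-dose values minus baseline up to 6 h, summarised per genotype group.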

Homo sapiens [3] = assay: Mean change in blood glucose concentration in healthy white human plasma SLCO1B1 521TC/CYP2C8*1/*3 combined genotype at 2 mg, po; settings: in vivo
Summary of the method: (§3)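 Venous blood glucose was read at each blood sampling time after a single oral 2 mg dose, with fasting up to 6 h. […] Maximal change is the largest change from baseline. Mean change is the average difference between values up to 6 h post-dose and baseline.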

Homo sapiens [4] = assay: Mean change in insulin concentration in healthy white human plasma with CYP2C8*1/*1 genotype at 2 mg, po up to 6 hrs; settings: in vivo; summary of the method: as §2
Homo sapiens [5] = assay: Mean change in blood glucose concentration in healthy white human plasma SLCO1B1 521CC/CYP2C8*1/*3 combined genotype at 2 mg, po; settings: in vivo; summary of the method: as §3
Homo sapiens [6] = assay: Mean change in insulin concentration in healthy white human plasma with SLCO1B1 521TT/CYP2C8*1/*3 combined genotype at 2 mg, po; settings: in vivo; summary of the method: as §2
Homo sapiens [7] = assay: Mean change in insulin concentration in healthy white human plasma with SLCO1B1 521TC/CYP2C8*1/*3 combined genotype at 2 mg, po; settings: in vivo; summary of the method: as §2
[8] = Tmax in healthy white human with CYP2C8*1/*3 genotype at 2 mg, po; settings: in vivo
[9] = AUC (0 to infinity) in healthy white human with SLCO1B1 521CC/CYP2C8*3/*3 combined genotype at 2 mg, po; parameters: dose 2 mg, route oral, time infinity; settings: plasma; summary of the method: as §1
Homo sapiens [10] = assay: Maximal change in insulin concentration in healthy white human plasma with CYP2C8*3/*3 genotype at 2 mg, po up to 6 hrs; settings: in vivo
Summary of the method: (§4)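 Plasma insulin was sampled up to 6 h after a single oral 2 mg dose, with subjects fasting. It was measured by solid-phase enzyme-labelled chemiluminescent immunometric assay, calibration range 2–300 mU/l. Maximal change is the largest change from the baseline concentration within 6 h.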

[11] = AUC (0 to infinity) in healthy white human at 2 mg, po; parameters: dose 2 mg, time infinity, route oral; settings: plasma; summary of the method: as §1
Homo sapiens [12] = assay: Mean change in insulin concentration in healthy white human plasma with SLCO1B1 521CC/CYP2C8*3/*3 combined genotype at 2 mg, po; settings: in vivo; summary of the method: as §2
[13] = Tmax in healthy white human with CYP2C8*1/*1 genotype at 2 mg, po; settings: in vivo
[14] = Oral clearance in healthy white human at 2 mg, po; settings: in vivo
Summary of the method: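 Repaglinide was assayed by LC-MS/MS with diclofenac internal standard (LLOQ 0.098 µg/L). Noncompartmental analysis gave AUC by linear/log-linear trapezoidal rule extrapolated to infinity. Weight-adjusted oral clearance = dose/(AUC × body weight).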

[15] = Cmax in healthy white human with SLCO1B1 521TT/CYP2C8*3/*3 combined genotype at 2 mg, po; parameters: dose 2 mg, route oral; settings: in vivo; summary of the method: as §1
[16] = Cmax in healthy white human with CYP2C8*1/*1 genotype at 2 mg, po; parameters: dose 2 mg, route oral; settings: in vivo; summary of the method: as §1
Homo sapiens [17] = assay: Mean change in blood glucose concentration in healthy white human plasma SLCO1B1 521TC/CYP2C8*1/*1 combined genotype at 2 mg, po; settings: in vivo; summary of the method: as §3
Homo sapiens [18] = species on record: Homo sapiens; assay: Maximal change in blood glucose concentration in healthy human plasma with SLCO1B1 521TC genotype at 0.5 mg
Homo sapiens [19] = assay: Mean change in insulin concentration in healthy white human plasma with SLCO1B1 521TC/CYP2C8*3/*3 combined genotype at 2 mg, po; settings: in vivo; summary of the method: as §2
Homo sapiens [20] = assay: Mean change in blood glucose concentration in healthy white human plasma SLCO1B1 521TT/CYP2C8*3/*3 combined genotype at 2 mg, po; settings: in vivo
Summary of the method: (§5)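 Single 2 mg oral dose in healthy Caucasian volunteers genotyped for CYP2C8*3, with SLCO1B1 521T>C also typed. […] Mean change is the average difference between values up to 6 h post-dose and baseline. Fasting lasted to 6 h. Mean with 95% CI or SD by genotype group.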

[21] = Cmax in healthy white human with SLCO1B1 521TC/CYP2C8*1/*1 combined genotype at 2 mg, po; parameters: dose 2 mg, route oral; settings: in vivo; summary of the method: as §1
Homo sapiens [22] = assay: Maximal change in insulin concentration in healthy white human plasma at 2 mg, po up to 6 hrs; settings: in vivo; summary of the method: as §4
[23] = Cmax in healthy white human with SLCO1B1 521TC/CYP2C8*1/*3 combined genotype at 2 mg, po; parameters: dose 2 mg, route oral; settings: in vivo; summary of the method: as §1
[24] = Cmax in healthy white human with SLCO1B1 521CC/CYP2C8*1/*3 combined genotype at 2 mg, po; parameters: dose 2 mg, route oral; settings: in vivo; summary of the method: as §1
[25] = AUC (0 to infinity) in healthy white human with SLCO1B1 521TC/CYP2C8*1/*3 combined genotype at 2 mg, po; parameters: dose 2 mg, time infinity, route oral; settings: plasma; summary of the method: as §1
[26] = Terminal half life in healthy white human with CYP2C8*3/*3 genotype at 2 mg, po; settings: in vivo, read-out: beta t1/2 (converted)
Summary of the method: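 Single oral 2 mg dose; plasma sampled pre-dose and from 0:15 to 24 h post-dose (15 samples). Repaglinide measured by LC-MS/MS with diclofenac internal standard; calibration 0.098–79.139 µg/L. Noncompartmental analysis; AUC by linear/log-linear trapezoidal rule extrapolated to infinity. Reported as mean with 95% CI for all subjects and for each CYP2C8*3 genotype group.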

Homo sapiens [27] = assay: Mean change in insulin concentration in healthy white human plasma with SLCO1B1 521TT/CYP2C8*3/*3 combined genotype at 2 mg, po; settings: in vivo; summary of the method: as §2
Homo sapiens [28] = assay: Mean change in blood glucose concentration in healthy white human plasma with CYP2C8*1/*1 genotype at 2 mg, po up to 6 hrs; settings: in vivo; summary of the method: as §5
[29] = Cmax in healthy white human with SLCO1B1 521CC/CYP2C8*3/*3 combined genotype at 2 mg, po; parameters: dose 2 mg, route oral; settings: in vivo; summary of the method: as §1
Homo sapiens [30] = assay: Mean change in insulin concentration in healthy white human plasma with SLCO1B1 521CC/CYP2C8*1/*3 combined genotype at 2 mg, po; settings: in vivo; summary of the method: as §2
Homo sapiens [31] = assay: Maximal change in insulin concentration in healthy white human plasma with CYP2C8*1/*1 genotype at 2 mg, po up to 6 hrs; settings: in vivo; summary of the method: as §4
Homo sapiens [32] = assay: Mean change in insulin concentration in healthy white human plasma at 2 mg, po up to 6 hrs; settings: in vivo; summary of the method: as §2
Homo sapiens [33] = assay: Mean change in insulin concentration in healthy white human plasma with SLCO1B1 521TC/CYP2C8*1/*1 combined genotype at 2 mg, po; settings: in vivo; summary of the method: as §2

Q: Which results are given for `CCOc1cc(CC(=O)N[C@@H](CC(C)C)c2ccccc2N2CCCCC2)ccc1C(=O)O` [REPAGLINIDE]?
A: AUC(0-inf) [1]: 116 ng·h/mL; Activity (Homo sapiens [2]): 2.6 mU/L; Activity (Homo sapiens [3]): -1 mM; Activity (Homo sapiens [4]): 6.7 mU/L; Activity (Homo sapiens [5]): -0.2 mM; Activity (Homo sapiens [6]): 5.6 mU/l; Activity (Homo sapiens [7]): 5.6 mU/l; Tmax [8]: 48 min; AUC(0-inf) [9]: 95.8 ng·h/mL; Activity (Homo sapiens [10]): 8.3 mU/L; AUC(0-inf) [11]: 97.4 ng·h/mL; Activity (Homo sapiens [12]): 6.1 mU/l; Tmax [13]: 48 min; CL/F [14]: 7.67 mL/min/kg; Cmax [15]: 36.6 ng/mL; Cmax [16]: 60.3 ng/mL; Activity (Homo sapiens [17]): -0.5 mM; Activity (Homo sapiens [18]): 1.9 mM; Activity (Homo sapiens [19]): 1.5 mU/l; Activity (Homo sapiens [20]): -0.1 mM; Cmax [21]: 83.7 ng/mL; Activity (Homo sapiens [22]): 18.8 mU/L; Cmax [23]: 45 ng/mL; Cmax [24]: 17.7 ng/mL; AUC(0-inf) [25]: 77.2 ng·h/mL; half-life [26]: 78 min; Activity (Homo sapiens [27]): 1 mU/l; Activity (Homo sapiens [28]): -0.42 mM; Cmax [29]: 67.9 ng/mL; Activity (Homo sapiens [30]): 0.6 mU/l; Activity (Homo sapiens [31]): 23.9 mU/L; Activity (Homo sapiens [32]): 5.5 mU/L; Activity (Homo sapiens [33]): 5.7 mU/l
